In ChEMBL document CHEMBL3352312, “Synthesis of linear and cyclic guazatine derivatives endowed with antibacterial activity” (Bioorg Med Chem Lett, 2014):

Columns and labels:
[1] = system: Acinetobacter baumannii; experiment: Antibacterial activity against Acinetobacter baumannii ATCC 17978 after 16 to 18 hrs by microbroth dilution method; format: functional
Summary of the method: (§1)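 Broth microdilution in Mueller–Hinton broth following CLSI recommendations. Strains came from ATCC or CCUG collections or the authors' clinical isolates. Compounds were dissolved in DMSO as a 100 mg/ml stock and then diluted in culture medium. Inoculum was 5 × 10⁴ CFU/well. MIC was read after 16–18 h incubation at 35–37 °C.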

[2] = system: Aeromonas hydrophila; experiment: Antibacterial activity against Aeromonas hydrophila ATCC 7966 after 16 to 18 hrs by microbroth dilution method; format: functional; summary of the method: as §1
[3] = system: Elizabethkingia meningoseptica; experiment: Antibacterial activity against Elizabethkingia meningoseptica CCUG 4310 after 16 to 18 hrs by microbroth dilution method; format: functional; summary of the method: as §1
[4] = system: Escherichia coli; experiment: Antibacterial activity against Escherichia coli CCUGT after 16 to 18 hrs by microbroth dilution method; format: functional; summary of the method: as §1
[5] = system: Klebsiella pneumoniae; experiment: Antibacterial activity against Klebsiella pneumoniae ATCC 13833 after 16 to 18 hrs by microbroth dilution method; format: functional; summary of the method: as §1
[6] = system: Pseudomonas aeruginosa; experiment: Antibacterial activity against Pseudomonas aeruginosa ATCC 27853 after 16 to 18 hrs by microbroth dilution method; format: functional; summary of the method: as §1
[7] = system: Bacillus subtilis; experiment: Antibacterial activity against Bacillus subtilis ATCC 6633 after 16 to 18 hrs by microbroth dilution method; format: functional; summary of the method: as §1
[8] = system: Enterococcus faecalis; experiment: Antibacterial activity against Enterococcus faecalis ATCC 19433 after 16 to 18 hrs by microbroth dilution method; format: functional; summary of the method: as §1
[9] = system: Staphylococcus aureus; experiment: Antibacterial activity against Staphylococcus aureus ATCC 25923 after 16 to 18 hrs by microbroth dilution method; format: functional
Summary of the method: (§2)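 Broth microdilution MIC per CLSI in Mueller–Hinton broth. Inoculum 5 × 10⁴ CFU/well. Compounds dissolved in DMSO at 100 mg/ml, then diluted in culture medium. Plates incubated 16–18 h at 35–37 °C before reading the MIC. Strains were taken from ATCC or CCUG collections or from the authors' clinical isolate collection.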

[10] = system: Staphylococcus epidermidis; experiment: Antibacterial activity against Staphylococcus epidermidis ATCC 14990 after 16 to 18 hrs by microbroth dilution method; format: functional; summary of the method: as §1
[11] = system: Streptococcus pyogenes; experiment: Antibacterial activity against Streptococcus pyogenes ATCC 12344 after 16 to 18 hrs by microbroth dilution method; format: functional; summary of the method: as §1
[12] = system: Acinetobacter baumannii; experiment: Antibacterial activity against penicillin/expanded-spectrum cephalosporin/carbapenem/aztreonam/aminoglycoside/fluoroquinolone/fosfomycin/trimethoprim/sulfamethoxazole-resistant Acinetobacter baumannii AC-54/97 after 16 to 18 hrs by microbroth dilution method; format: functional; summary of the method: as §2
[13] = system: Achromobacter xylosoxidans; experiment: Antibacterial activity against penicillin/expanded-spectrum cephalosporin/carbapenem/aminoglycoside-resistant Achromobacter xylosoxidans AX 22 after 16 to 18 hrs by microbroth dilution method; format: functional; summary of the method: as §2
[14] = system: Alcaligenes faecalis; experiment: Antibacterial activity against expanded-spectrum cephalosporin/carbapenem/monobactam-resistant Alcaligenes faecalis 424/98 after 16 to 18 hrs by microbroth dilution method; format: functional; summary of the method: as §2
[15] = system: Enterobacter cloacae; experiment: Antibacterial activity against penicillin/CEPH/carbapenem/aminoglycoside/fluoroquinolone-resistant Enterobacter cloacae VA-417/02 after 16 to 18 hrs by microbroth dilution method; format: functional; summary of the method: as §2
[16] = system: Klebsiella pneumoniae; experiment: Antibacterial activity against penicillin/expanded-spectrum cephalosporin/carbapenem/aminoglycoside/fluoroquinolone/trimethoprim/sulfamethoxazole-resistant Klebsiella pneumoniae 7023 after 16 to 18 hrs by microbroth dilution method; format: functional; summary of the method: as §2
[17] = system: Pseudomonas aeruginosa; experiment: Antibacterial activity against penicillin/expanded-spectrum cephalosporin/carbapenem/aminoglycoside-resistant Pseudomonas aeruginosa 101/1477 after 16 to 18 hrs by microbroth dilution method; format: functional; summary of the method: as §2
[18] = system: Pseudomonas aeruginosa; experiment: Antibacterial activity against penicillin/expanded-spectrum cephalosporin/carbapenem/monobactam/aminoglycoside/fluoroquinolone-resistant Pseudomonas aeruginosa VR-143/97 after 16 to 18 hrs by microbroth dilution method; format: functional; summary of the method: as §2
[19] = system: Stenotrophomonas maltophilia; experiment: Antibacterial activity against penicillin/expanded-spectrum cephalosporin/carbapenem/monobactam/aminoglycoside/trimethoprim/sulfamethoxazole/fosfomycin-resistant Stenotrophomonas maltophilia 634/08 after 16 to 18 hrs by microbroth dilution method; format: functional; summary of the method: as §2
[20] = system: Staphylococcus aureus; experiment: Antibacterial activity against penicillin-resistant Staphylococcus aureus ATCC 43300 after 16 to 18 hrs by microbroth dilution method; format: functional; summary of the method: as §2
[21] = system: Staphylococcus aureus; experiment: Antibacterial activity against glycopeptide-resistant Staphylococcus aureus ATCC 700699 (VanA) after 16 to 18 hrs by microbroth dilution method; format: functional; summary of the method: as §2
[22] = system: Staphylococcus haemolyticus; experiment: Antibacterial activity against aminoglycoside-resistant Staphylococcus haemolyticus SI-6/2011 after 16 to 18 hrs by microbroth dilution method; format: functional; summary of the method: as §2
[23] = system: Staphylococcus warneri; experiment: Antibacterial activity against penicillin/aminoglycoside-resistant Staphylococcus warneri SI-5/2011 after 16 to 18 hrs by microbroth dilution method; format: functional; summary of the method: as §2
[24] = system: Staphylococcus hominis; experiment: Antibacterial activity against linezolid-resistant Staphylococcus hominis SI-7/2011 after 16 to 18 hrs by microbroth dilution method; format: functional; summary of the method: as §2
[25] = Apparent permeability of the compound at pH 7.4 after 5 hrs by PAMPA; format: physicochemical
Summary of the method: (§3)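 Parallel artificial membrane permeability assay run at physiological pH 7.4 and at alkaline pH 10.0, the duodenal-like condition, as a gastrointestinal permeability model. Apparent permeability (P_app) is reported in nm/s, together with the percentage of compound retained in the membrane.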

[26] = Apparent permeability of the compound at pH 10.0 after 5 hrs by PAMPA; format: physicochemical; summary of the method: as §3
[27] = Apparent permeability of the compound assessed as membrane retention at pH 7.4 after 5 hrs by PAMPA; format: physicochemical; conditions: pH 7.4, 5 h; summary of the method: as §3
[28] = Apparent permeability of the compound assessed as membrane retention at pH 10.0 after 5 hrs by PAMPA; format: physicochemical; conditions: pH 10, 5 h; summary of the method: as §3
[29] = Solubility of the compound in pure water at 1.2 mg after 24 to 36 hrs by LC-MS/MS analysis; format: physicochemical
[30] = Metabolic stability in human liver microsomes after 60 mins by LC-UV-MS analysis; format: ADME; conditions: read-out: Stability
[31] = target: Albumin (Homo sapiens, UniProt P02768); experiment: Binding affinity to human serum albumin after 30 mins by fluorescence spectroscopic analysis; format: ADME
[32] = Cytotoxicity against human HeLa cells after 24 hrs; format: cell-based
[33] = Cytotoxicity against human HeLa cells after 48 hrs; format: cell-based
[34] = Ratio of CC50 for human HeLa cells to MIC for Escherichia coli CCUGT
[35] = Ratio of CC50 for human HeLa cells to MIC for Klebsiella pneumoniae 7023

Chain of Albumin (P02768 whole entry): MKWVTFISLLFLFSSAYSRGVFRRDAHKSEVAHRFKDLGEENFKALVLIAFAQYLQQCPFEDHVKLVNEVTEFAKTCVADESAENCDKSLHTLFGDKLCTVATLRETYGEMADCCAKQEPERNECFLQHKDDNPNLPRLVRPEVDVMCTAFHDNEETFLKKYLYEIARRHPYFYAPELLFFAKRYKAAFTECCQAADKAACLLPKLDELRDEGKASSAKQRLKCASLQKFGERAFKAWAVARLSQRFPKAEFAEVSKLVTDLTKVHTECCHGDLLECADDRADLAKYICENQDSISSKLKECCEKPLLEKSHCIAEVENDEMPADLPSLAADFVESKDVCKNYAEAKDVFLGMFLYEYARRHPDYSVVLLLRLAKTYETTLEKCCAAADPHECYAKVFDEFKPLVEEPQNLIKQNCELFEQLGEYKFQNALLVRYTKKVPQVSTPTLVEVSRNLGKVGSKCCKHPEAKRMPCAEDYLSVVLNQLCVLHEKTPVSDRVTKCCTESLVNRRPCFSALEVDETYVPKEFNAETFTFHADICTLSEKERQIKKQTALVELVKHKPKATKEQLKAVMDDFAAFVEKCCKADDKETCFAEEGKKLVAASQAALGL

N=C(N)NCCCCCCCCNCCCCCCCCNC(=N)NCC1CC1.O=C(O)C(F)(F)F.O=C(O)C(F)(F)F.O=C(O)C(F)(F)F
MIC [1]: 4 mg/L | MIC [2]: 8 mg/L | MIC [3]: 32 mg/L | MIC [4]: 0.5 mg/L | MIC [5]: 1 mg/L | MIC [6]: 8 mg/L | MIC [7]: 0.5 mg/L | MIC [8]: 1 mg/L | MIC [9]: 4 mg/L | MIC [10]: 0.5 mg/L | MIC [11]: < 0.125 mg/L | MIC [12]: 4 mg/L | MIC [13]: 4 mg/L | MIC [14]: 4 mg/L | MIC [15]: 2 mg/L | MIC [16]: 2 mg/L | MIC [17]: 8 mg/L | MIC [18]: 8 mg/L | MIC [19]: 4 mg/L | MIC [20]: 4 mg/L | MIC [21]: 4 mg/L | MIC [22]: 2 mg/L | MIC [23]: 2 mg/L | MIC [24]: 2 mg/L | Papp at 5 h [25]: 9.5 nm/s | Papp at 5 h [26]: 167 nm/s | Papp [27]: 8.8% | Papp [28]: 60.6% | solubility [29]: 0.966 mg/mL | remaining at 1 h [30]: > 99% | Kd [31]: 26.5 µM | CC50 at 24 h [32]: 92.6 µM | CC50 at 48 h [33]: 62 µM | Ratio [34]: >=70 | Ratio [35]: >=70
